We go through nine compounds from article PMC5669264 (Journal of medicinal chemistry, 2017).

The test system of experiment [1] is formalin-induced nociceptive behavior. The following applies: cited from earlier work; for effect on second phase of formalin test in presence of A1AR antagonist 29: with 29 (DPCPX) 3 mg/kg ip.
In experiment [2] the target is T1, A2B ARs (Homo sapiens, UniProt P29275).
T1 sequence (P29275 1-332): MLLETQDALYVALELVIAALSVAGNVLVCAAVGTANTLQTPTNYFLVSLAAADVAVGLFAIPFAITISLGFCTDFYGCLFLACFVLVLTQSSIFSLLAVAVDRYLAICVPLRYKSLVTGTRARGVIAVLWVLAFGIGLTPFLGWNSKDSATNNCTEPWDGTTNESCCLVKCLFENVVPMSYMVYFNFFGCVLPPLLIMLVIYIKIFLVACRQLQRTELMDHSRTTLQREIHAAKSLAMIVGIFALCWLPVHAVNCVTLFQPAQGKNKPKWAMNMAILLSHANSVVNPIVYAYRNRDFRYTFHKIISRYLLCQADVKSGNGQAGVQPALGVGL
Conditions: hA2B; ref Petrelli et al.[7]; cited from earlier work.

For experiment [3], the system named is formalin-induced nociceptive behavior. Kind of experiment: Formalin test. It counts as in vivo. The following applies: mice; for effect of the combination of 28 and 31 in formalin test: 28 1 mg/kg ip + 31 1 mg/kg ip.
Experiment [4] addresses T1, A2B ARs. As to the kind of experiment: Stimulation of adenylyl cyclase activity. It counts as biochemical. The essentials:
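Crude membranes came from CHO cells stably transfected with human A2B receptor, from a single high-speed spin. They were resuspended in 50 mM Tris/HCl, pH 7.4, and used immediately. Stimulation of adenylyl cyclase activity gave agonist EC50. […] Values are geometric means with 95% confidence intervals (n ≥ 3).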

For a further experiment, the target named is hA2A receptor (Homo sapiens, UniProt P29274). The following applies: ref Petrelli et al.[7]; cited from earlier work.
hA2A receptor, sequence (P29274 whole entry): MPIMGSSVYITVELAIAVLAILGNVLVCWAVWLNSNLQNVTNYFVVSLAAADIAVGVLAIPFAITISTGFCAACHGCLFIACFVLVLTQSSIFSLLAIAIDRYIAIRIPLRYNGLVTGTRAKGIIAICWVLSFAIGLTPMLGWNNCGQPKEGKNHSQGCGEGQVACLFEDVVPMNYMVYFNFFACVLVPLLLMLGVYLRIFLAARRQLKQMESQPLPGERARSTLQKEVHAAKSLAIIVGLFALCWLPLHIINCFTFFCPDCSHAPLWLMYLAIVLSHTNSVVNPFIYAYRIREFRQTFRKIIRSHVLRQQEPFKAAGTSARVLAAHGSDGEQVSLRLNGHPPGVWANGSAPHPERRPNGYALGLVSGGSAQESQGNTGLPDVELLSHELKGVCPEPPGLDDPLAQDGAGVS
In the next experiment the target is T2, hA1AR (Homo sapiens, UniProt P30542).
T2 sequence (P30542 1-326): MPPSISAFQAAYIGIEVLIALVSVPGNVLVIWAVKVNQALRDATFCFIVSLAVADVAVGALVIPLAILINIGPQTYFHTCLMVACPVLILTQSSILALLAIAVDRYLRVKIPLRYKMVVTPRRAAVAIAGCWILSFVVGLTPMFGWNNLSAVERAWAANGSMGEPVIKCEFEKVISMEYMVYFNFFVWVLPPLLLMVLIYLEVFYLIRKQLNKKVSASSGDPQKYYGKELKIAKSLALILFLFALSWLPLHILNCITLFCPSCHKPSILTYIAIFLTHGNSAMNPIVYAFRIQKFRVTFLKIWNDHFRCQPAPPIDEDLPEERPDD
The following applies: cited from earlier work.

A further experiment concerns mouse A1AR. The following applies: cited from earlier work.

Entries after “also recorded” stand apart in the source; their conditions may differ. Where two headings read alike, the source gives them in different places.

Turning to `C[C@@]1(O)[C@H](O)[C@@H](CO)O[C@H]1n1cnc2c(NC3CCCC3)nc(Cl)nc21` [Compound 27, 2-chloro-2′-C-methyl-N^6-cyclopentyladenosine], the “effect on second phase of formalin-induced hyperalgesia” value in experiment [1] (2.5–5 mg/kg ip) is “inhibited the second phase of formalin-induced hyperalgesia in a dose-dependent manner”. Also, the “effect on second phase of formalin test in presence of A1AR antagonist 29” value in experiment [1] is reported as “blocked”. For the compound `CCn1nnc([C@H]2O[C@@H](n3cnc4c(NC)nc(Cl)nc43)[C@H](O)[C@@H]2O)n1` [Compound 23], the “efficacy (pag, partial agonist % efficacy) A2B” value on A2B ARs [2] is reported as 75%. Take `CCn1nnc([C@H]2O[C@@H](n3cnc4c(NCc5cccc(Cl)c5)ncnc43)C(O)C2O)n1` (stereo in doubt) [Compound 11, (2R,3S,4R,5R)-2-(6-((3-Chlorobenzyl)amino)-9H-purin-9-yl)-5-(2-ethyl-2H-tetrazol-5-yl)tetrahydrofuran-3,4-diol]: the “effect on formalin-induced nociceptive behavior” value in experiment [3] (0.5–1.0 mg/kg ip, 10 min before formalin, P < 0.005) is recorded as “reduced the late nociceptive behavior induced by formalin in a dose-dependent manner”. As for `CNC(=O)[C@H]1O[C@@H](n2cnc3c(NCc4cccc(I)c4)nc(Cl)nc32)[C@H](O)[C@@H]1O` [Compound 31, 2-chloro-N^6-(3-iodobenzyl)-5′-N-methylcarboxamidoadenosine], the “effect of the combination of 22 and 31 in formalin test” value in experiment [3] (22 0.3 mg/kg ip + 31 1 mg/kg ip, 10 min before formalin, P < 0.005) was “completely erased the second phase and reduced the first phase of formalin-induced nociceptive behavior; also recorded: reduced completely the nocifensive behavior in both the first and the second phases of formalin test”. For the same compound, the “effect of the combination of 28 and 31 in formalin test” value in experiment [3] is “showed greater effects when combined in reducing both the first and the second phases of formalin test”.

With `CCn1nnc([C@H]2O[C@@H](n3cnc4c(NC5CC5)ncnc43)C(O)C2O)n1` (stereo in doubt) [Compound 1, (2R,3S,4R,5R)-2-(6-(Cyclopropylamino)-9H-purin-9-yl)-5-(2-ethyl-2H-tetrazol-5-yl)tetrahydrofuran-3,4-diol], the “functional behaviour at hA2B receptor” value at A2B ARs [4] was “partial A2BAR agonists”. On to `CCn1nnc([C@H]2O[C@@H](n3cnc4c(NCc5cccc(I)c5)nc(Cl)nc43)[C@H](O)[C@@H]2O)n1` [Compound 26], for which the “effect on formalin-induced nociceptive behavior” value in experiment [3] (highest dose tested 1 mg/kg ip, 10 min before formalin) is “inactive”. Further, the “efficacy (pag, partial agonist % efficacy) A2A” value on hA2A receptor is on record as 75%. Also, the “efficacy (pag, partial agonist % efficacy) A2B” value on A2B ARs [2] is given as 76%. Take `CCn1nnc([C@H]2O[C@@H](n3cnc4c(NCc5cccc(F)c5)ncnc43)C(O)C2O)n1` (stereo in doubt) [Compound 9, (2R,3R,4S,5R)-2-(2-Ethyl-2H-tetrazol-5-yl)-5-(6-((3-fluorobenzyl)amino)-9H-purin-9-yl)tetrahydrofuran-3,4-diol]: the “functional behaviour at hA2B receptor” value on A2B ARs [4] is reported as “partial A2BAR agonists”. As to `O[C@@H]1[C@H](O)[C@@H](CCl)O[C@H]1n1cnc2c(NC3C[C@@H]4CC[C@@H]3C4)ncnc21` (mixture of isomers) [Compound 28, 5′-chloro-5′-deoxy-N^6-(±)-endo-norborn-2-yl)adenosine], in experiment [3], the “effect of the combination of 28 and 31 in formalin test” value is “showed greater effects when combined in reducing both the first and the second phases of formalin test”. Besides, in experiment [1] (1–2 mg/kg ip), the “effect on second phase of formalin-induced hyperalgesia” value is on record as “inhibited the second phase of formalin-induced hyperalgesia in a dose-dependent manner”. Further, in experiment [1], the “effect on second phase of formalin test in presence of A1AR antagonist 29” value was “blocked”. Further, the “selectivity hA1AR vs hA3AR” value on hA1AR is recorded as ~ 2600 fold. Also, the “selectivity mouse A1AR vs A3AR” value in the experiment with mouse A1AR was ~ 10 000 fold. As to `CCn1nnc([C@H]2O[C@@H](n3cnc4c(NCC5CC5)ncnc43)C(O)C2O)n1` (stereo in doubt) [Compound 3, (2R,3S,4R,5R)-2-(6-((Cyclopropylmethyl)amino)-9H-purin-9-yl)-5-(2-ethyl-2H-tetrazol-5-yl)tetrahydrofuran-3,4-diol], the “functional behaviour at hA2B receptor” value at A2B ARs [4] is “partial A2BAR agonists”.
